Experimental data: ChEMBL document CHEMBL1153390, “Substituted terphenyl compounds as the first class of low molecular weight allosteric inhibitors of the luteinizing hormone receptor” (J Med Chem, 2009)
Active and inactive are the calls of the source. The calls are words filed in the database; no cut-off is given here.

Columns and labels:
[1] = target: T1, Lutropin-choriogonadotropic hormone receptor (Homo sapiens, UniProt P22888); assay: Displacement of [3H]Org43553 from human luteinizing hormone receptor expressed in CHOK1 cells at 10 uM by scintillation spectrometry; type: cell-based; details: CHO-K1
T1 sequence (P22888 whole entry): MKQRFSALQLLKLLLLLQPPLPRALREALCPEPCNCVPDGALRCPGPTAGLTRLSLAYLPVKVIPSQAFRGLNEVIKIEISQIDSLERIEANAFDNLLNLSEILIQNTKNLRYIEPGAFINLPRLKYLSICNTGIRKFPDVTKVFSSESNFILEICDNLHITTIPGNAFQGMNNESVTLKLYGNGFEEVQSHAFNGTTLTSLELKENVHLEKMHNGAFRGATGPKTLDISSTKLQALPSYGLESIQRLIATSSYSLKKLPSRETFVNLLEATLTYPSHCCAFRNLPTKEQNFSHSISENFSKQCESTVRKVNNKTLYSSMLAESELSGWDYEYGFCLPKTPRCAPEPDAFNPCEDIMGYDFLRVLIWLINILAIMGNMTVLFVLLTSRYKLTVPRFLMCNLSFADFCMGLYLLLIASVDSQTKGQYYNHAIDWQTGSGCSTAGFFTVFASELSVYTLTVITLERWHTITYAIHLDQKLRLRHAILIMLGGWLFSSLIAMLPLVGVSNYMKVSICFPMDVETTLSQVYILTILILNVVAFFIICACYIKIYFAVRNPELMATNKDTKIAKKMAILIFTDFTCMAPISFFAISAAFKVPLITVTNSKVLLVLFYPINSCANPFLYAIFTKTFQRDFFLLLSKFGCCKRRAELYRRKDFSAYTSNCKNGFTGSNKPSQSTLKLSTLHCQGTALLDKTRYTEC
In short: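 Membranes (50 µg protein) from CHO-K1 cells stably expressing human LH receptor incubated 90 min at 30 °C with 4.5 nM [3H]Org 43553 and 10 µM compound. Buffer was 25 mM Tris-HCl pH 7.4, 2 mM MgCl2, 0.1% BSA. Nonspecific binding defined with 10 µM Org 43553. Filtration on GF/B, ice-cold washes, scintillation counting. Result given as % displacement of specific binding, n=2, duplicate.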

[2] = target: T1, Lutropin-choriogonadotropic hormone receptor; assay: Displacement of [3H]Org43553 from human luteinizing hormone receptor expressed in CHOK1 cells assessed as increase in radioligand dissociation at 10 uM by scintillation spectrometry relative to control; type: cell-based; details: CHO-K1
In short: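 Membranes (50 µg protein) from CHO-K1 cells stably expressing human LH receptor preloaded with 4.5 nM [3H]Org 43553 for 90 min at 30 °C in 25 mM Tris-HCl pH 7.4, 2 mM MgCl2, 0.1% BSA. Dissociation then started with 10 µM Org 43553 ± 10 µM compound in 50% DMSO vehicle. Bound label measured after 30 min by GF/B filtration and scintillation counting. Control set at 100%. n=2, duplicate.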

[3] = target: T2, Adenosine receptor A1 (Homo sapiens) (UniProt P30542); assay: Binding affinity to adenosine A1 receptor
T2 sequence (whole entry): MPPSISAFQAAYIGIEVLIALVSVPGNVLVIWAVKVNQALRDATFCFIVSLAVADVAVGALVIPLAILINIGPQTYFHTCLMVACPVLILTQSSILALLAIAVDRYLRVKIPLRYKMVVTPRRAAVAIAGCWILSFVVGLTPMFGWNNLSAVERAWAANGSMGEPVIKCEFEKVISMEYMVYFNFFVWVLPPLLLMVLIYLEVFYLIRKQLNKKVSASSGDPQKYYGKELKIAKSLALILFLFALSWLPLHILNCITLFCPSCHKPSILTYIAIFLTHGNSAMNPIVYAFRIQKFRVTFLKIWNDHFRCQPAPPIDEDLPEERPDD

[4] = target: Adenosine receptor A2a (Homo sapiens) (UniProt P29274); assay: Binding affinity to adenosine A2A receptor
Sequence of Adenosine receptor A2a (Homo sapiens) (P29274 whole entry): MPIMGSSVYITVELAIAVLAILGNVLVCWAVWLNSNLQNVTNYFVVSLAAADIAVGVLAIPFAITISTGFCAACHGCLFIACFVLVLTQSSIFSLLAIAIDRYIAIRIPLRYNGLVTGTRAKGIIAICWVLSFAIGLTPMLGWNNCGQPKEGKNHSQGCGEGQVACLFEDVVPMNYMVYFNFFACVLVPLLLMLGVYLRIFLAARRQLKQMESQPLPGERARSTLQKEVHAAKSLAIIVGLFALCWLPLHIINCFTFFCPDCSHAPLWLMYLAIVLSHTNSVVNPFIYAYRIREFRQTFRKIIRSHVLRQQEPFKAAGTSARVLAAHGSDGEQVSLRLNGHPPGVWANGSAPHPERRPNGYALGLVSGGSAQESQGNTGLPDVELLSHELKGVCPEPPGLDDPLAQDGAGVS

[5] = target: T1, Lutropin-choriogonadotropic hormone receptor; assay: Agonist activity at human luteinizing hormone receptor expressed in CHOK1 cells assessed as c-AMP-mediated luciferase production; type: functional, cell-based, CHO-K1
In short: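 CHO-K1 cells stably expressing human LH receptor and CRE-luciferase, 7.5 × 10^5 cells/mL in DMEM/F12 with insulin and apo-transferrin. Stimulated 4 h, then luciferase read by luminescence. Basal activity set 0%; 1 nM recLH set 100%. Means of at least three assays in duplicate.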

[6] = target: T3, Adenosine receptor A3 (Homo sapiens) (UniProt P0DMS8); assay: Activity at adenosine A3 receptor assessed as allosteric modulation
T3 sequence (whole entry): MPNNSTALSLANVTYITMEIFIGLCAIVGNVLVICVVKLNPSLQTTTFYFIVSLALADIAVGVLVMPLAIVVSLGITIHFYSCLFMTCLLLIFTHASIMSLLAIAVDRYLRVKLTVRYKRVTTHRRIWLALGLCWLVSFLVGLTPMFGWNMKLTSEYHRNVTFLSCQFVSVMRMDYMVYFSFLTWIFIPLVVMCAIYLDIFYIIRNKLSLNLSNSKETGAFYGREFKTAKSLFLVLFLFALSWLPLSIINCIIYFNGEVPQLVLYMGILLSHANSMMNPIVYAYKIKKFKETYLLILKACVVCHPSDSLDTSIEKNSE

[7] = target: T1, Lutropin-choriogonadotropic hormone receptor; assay: Antagonist activity at human luteinizing hormone receptor expressed in CHOK1 cells assessed as decrease in recombinant luteinizing hormone activation potency at 10 uM by c-AMP-mediated luciferase assay; type: functional, cell-based; details: CHO-K1
In short: (§1)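 Cells as for the CRE-luciferase assay (human LH receptor, CHO-K1), stimulated 4 h with ten concentrations of recLH, rec-hCG or Org 43553, with or without 10 µM test compound. Luminescence read-out. Shift is the EC50 ratio with/without compound; 1 nM recLH response set 100%. At least three assays in duplicate.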

[8] = target: T1, Lutropin-choriogonadotropic hormone receptor; assay: Displacement of [3H]Org43553 from human luteinizing hormone receptor expressed in CHOK1 cells; type: cell-based, CHO-K1
In short: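 CHO-K1 membranes stably expressing human LH receptor, 50 µg protein, in 25 mM Tris-HCl pH 7.4 with 2 mM MgCl2 and 0.1% BSA. Incubated with 4.5 nM [3H]Org 43553 at 30 °C for 90 min, using 10 µM or a range of competitor concentrations. Nonspecific binding defined with 10 µM Org 43553. Read by filtration and scintillation counting; IC50 from nonlinear regression.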

[9] = target: T1, Lutropin-choriogonadotropic hormone receptor; assay: Displacement of [125I]human chorionic gonadotropin from human luteinizing hormone receptor expressed in CHOK1 cells assessed as increase in radioligand dissociation at 10 uM after 4 hrs by infinite dilution method; type: cell-based; details: CHO-K1
In short: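 CHO-K1 membranes expressing human LH receptor, prelabelled with 125I-hCG. Dissociation was started by infinite dilution in the presence of 10 µM compound, and bound radioligand was measured after 4 h. t=0 binding set 0% dissociation, nonspecific 100%. At least two assays in triplicate.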

[10] = target: T1, Lutropin-choriogonadotropic hormone receptor; assay: Antagonist activity at human luteinizing hormone receptor expressed in CHOK1 cells assessed as decrease in Org 43553 activation potency at 10 uM by c-AMP-mediated luciferase assay; type: functional, cell-based; details: CHO-K1; in short: as §1
[11] = target: T1, Lutropin-choriogonadotropic hormone receptor; assay: Displacement of [125I]human chorionic gonadotropin from human luteinizing hormone receptor expressed in CHOK1 cells by gamma counting; type: cell-based; details: CHO-K1
[12] = target: T1, Lutropin-choriogonadotropic hormone receptor; assay: Agonist activity at human luteinizing hormone receptor expressed in CHOK1 cells assessed as c-AMP-mediated luciferase production at 10 uM; type: functional, cell-based; details: CHO-K1
[13] = target: T1, Lutropin-choriogonadotropic hormone receptor; assay: Antagonist activity at human luteinizing hormone receptor expressed in CHOK1 cells assessed as decrease in recombinant human chorionic gonadotropin activation potency at 10 uM by c-AMP-mediated luciferase assay; type: functional, cell-based; details: CHO-K1; in short: as §1

Structure (SMILES) | Activity [1] | Activity [2] | further results
Nc1cc(-c2ccccc2)cc(-c2ccccc2)c1 | 9% | 42% | –
N#Cc1c(N)cc(-c2ccccc2)cc1-c1cccs1 | – | 29% | –
CCCCNC(=O)Oc1cc(-c2ccccc2)cc(-c2ccccc2)c1 | 61% | 65% | –
O=C(NC1CCCC1)Oc1cc(-c2ccccc2)cc(-c2ccccc2)c1 | 91% | 88% | EC50 [5]: 1.6 µM; Activity [6]: inactive; fold change (FC) [7]: 3; IC50 [8]: 2.3 µM; Activity ([8]; CHO-K1): Dose-dependent effect; Activity [9]: Active; fold change (FC) [10]: 2; Activity [11]: inactive; Activity [12]: 31%; fold change (FC) [13]: 3
COc1ccc(C(=O)Nc2nc(-c3ccccc3)cc(-c3ccccc3)n2)cc1 | – | 42% | –
O=C(NC1CCCC1)Oc1cccc(-c2ccccc2)c1 | 81% | 75% | Activity [7]: Active; Activity [10]: Active; Activity [13]: Active
Oc1cc(-c2ccccc2)cc(-c2ccccc2)c1 | -2% | 27% | –
Cc1ccc(-c2cc(OC(=O)NC3CCCC3)cc(-c3ccccc3)c2)cc1 | 72% | 102% | Activity [7]: Active; Activity [10]: Active
O=C(Oc1cc(-c2ccccc2)cc(-c2ccccc2)c1)C1CCCC1 | 9% | 41% | –
O=C(Nc1cc(-c2ccccc2)cc(-c2ccccc2)c1)C1CCCC1 | 30% | 56% | –
CC(C)(C)NC(=O)Oc1cc(-c2ccccc2)cc(-c2ccccc2)c1 | 68% | 82% | –
O=C(NC1CCCC1)Oc1cc(-c2ccccc2)cc(-c2ccc(Cl)cc2)c1 | 77% | 71% | –
c1ccc(Cn2cnc3c(-c4ccccc4)cc(-c4ccccc4)nc32)cc1 | – | 16% | –

More lines, main results first:

Activity [1] | Activity [2] | Structure (SMILES) | further results
69% | 64% | O=C(NC1CCCC1)Oc1cc(-c2ccccc2)cc(-c2ccc(Cl)c(Cl)c2)c1 | –
58% | 35% | COc1ccc(NC(=O)Oc2cc(-c3ccccc3)cc(-c3ccccc3)c2)cc1 | –
83% | 51% | O=C(NC1CCCCC1)Oc1cc(-c2ccccc2)cc(-c2ccccc2)c1 | –
28% | 79% | O=C(Nc1ccccc1)Oc1cc(-c2ccccc2)cc(-c2ccccc2)c1 | Activity [3]: inactive; Activity [4]: inactive
62% | 59% | Cc1ccc(-c2cc(OC(=O)NC3CCCC3)cc(-c3ccc(C)cc3)c2)cc1 | –
9% | 19% | O=C(Nc1ccc(Cl)cc1)Oc1cc(-c2ccccc2)cc(-c2ccccc2)c1 | –
49% | 70% | O=C(Nc1cc(-c2ccccc2)cc(-c2ccccc2)c1)NC1CCCC1 | –
30% | 80% | CCCCCNC(=O)Oc1cc(-c2ccccc2)cc(-c2ccccc2)c1 | –
-1% | 61% | CCNC(=O)Oc1cc(-c2ccccc2)cc(-c2ccccc2)c1 | –
67% | 83% | COc1ccc(-c2cc(OC(=O)NC3CCCC3)cc(-c3ccccc3)c2)cc1 | –
47% | 72% | CCCNC(=O)Oc1cc(-c2ccccc2)cc(-c2ccccc2)c1 | –
7% | – | O=C(NC1CCCC1)Oc1cc(-c2ccc(Cl)c(Cl)c2)cc(-c2ccc(Cl)c(Cl)c2)c1 | –
17% | 31% | COc1ccc(-c2cc(OC(=O)NC3CCCC3)cc(-c3ccc(OC)cc3)c2)cc1 | –
55% | – | O=C(NC1CCCC1)Oc1cc(-c2ccc(Cl)cc2)cc(-c2ccc(Cl)cc2)c1 | –
14% | 55% | CC(C)NC(=O)Oc1cc(-c2ccccc2)cc(-c2ccccc2)c1 | –
